Reference: publication PMC6146057 (ACS chemical neuroscience, 2018)
Positions count from the first letter of the chain named. Like-named read-outs stand apart in the source and are kept apart here.

What was measured:
[1] = tested on: layer V medial prefrontal cortex fEPSPs; assay: Extracellular field electrophysiology in layer V prelimbic mPFC slices; set-up: species or system mouse
Summary of the method: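 Coronal prelimbic slices (400 μm) recovered in NMDG-HEPES solution (pH 7.3) for 8–10 min at 32 °C, then were perfused with ACSF at 2 mL/min and 30–32 °C. Layer V fEPSPs were evoked from layers II–III (200 μs, 0.05 Hz) or optically in ChR2-injected mice. Compound alone was bath-applied for 20 min. Alternatively, 10 μM compound was applied for 10 min, then with 3 μM OxoM for 10 min. Slope was measured 46–50 min after washout.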

rat M1 = target: T1, rat M1 (Rattus norvegicus, UniProt P08482); conditions: reported M1 PAMs with adverse effect liability; cited from earlier work
T1 sequence (P08482 1-460): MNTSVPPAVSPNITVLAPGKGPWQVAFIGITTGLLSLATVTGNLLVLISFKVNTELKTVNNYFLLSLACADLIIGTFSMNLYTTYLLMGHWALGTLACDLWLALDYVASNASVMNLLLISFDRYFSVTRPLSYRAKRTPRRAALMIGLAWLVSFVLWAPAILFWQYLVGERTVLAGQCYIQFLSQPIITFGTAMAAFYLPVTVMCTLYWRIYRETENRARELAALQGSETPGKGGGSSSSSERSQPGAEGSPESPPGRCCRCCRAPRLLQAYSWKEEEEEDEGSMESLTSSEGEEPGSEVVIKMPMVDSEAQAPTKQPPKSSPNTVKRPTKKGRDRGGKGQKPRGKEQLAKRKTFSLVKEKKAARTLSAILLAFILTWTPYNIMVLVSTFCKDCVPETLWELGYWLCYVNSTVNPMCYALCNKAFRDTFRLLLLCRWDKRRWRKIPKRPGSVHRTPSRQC

mice = conditions: cited from earlier work
M1 [2] = target: T2, M1 (Homo sapiens, UniProt P11229); assay: M1 PAM potency at increasing ACh concentration; format: cell-based; conditions: read-out: M1 PAM potency
T2 sequence (P11229 1-460): T1 sequence (P08482 1-460) with V5A, S254T, S309P, K320R, G337A, V413I

[3] = tested on: layer V medial prefrontal cortex fEPSPs; conditions: cited from earlier work
rats [4] = conditions: cited from earlier work
M1 [5] = target: T2, M1; conditions: cited from earlier work
rats [6] = assay: Contextual fear conditioning, risperidone-induced deficit; format: in vivo, rat; conditions: 3 mg/kg i.p. alone

Structure (SMILES): C[N+](C)(C)CC#CCN1CCCC1=O [oxotremorine-M, reference compound]
- LTD of layer V fEPSPs, agonist alone ([1]; 3 μM, optical stimulation of ventral hippocampal afferents): does not induce a significant LTD

Structure (SMILES): COc1ccc(Cn2cc(C(=O)O)c(=O)c3ccccc32)cc1 [compound 1]
- Displacement of [3H]-NMS (rat M1): weak to significant displacement

Structure (SMILES): Cc1cc2c(cc1Cc1ccc(-c3cocn3)cc1)C(=O)N([C@H]1CCOC[C@@H]1O)C2 [PF-06827443]
- Displacement of [3H]-NMS (rat M1): weak to significant displacement
- Seizures in mice (mice; mice): induced seizures in mice
- EC50 (M1 [2]; ACh concentration increased to EC70): 7 ± 1 nM
- EC50 (M1 [2]; very low level of ACh (~EC9)): 40 ± 6 nM
- Agonist activity in the mouse PFC [3]: have agonist activity

Structure (SMILES): C[N+](C)(C)CCOC(N)=O [carbachol, reference compound]
- LTD of layer V fEPSPs, agonist alone ([1]; 10 μM, electrically evoked): does not induce a significant long-term depression

Structure (SMILES): Cn1cc(-c2ccc(Cn3cc(C(=O)N[C@H]4CCCC[C@@H]4O)c4c(F)cc(F)cc43)cn2)cn1 [VU6004256]
- Behavioral convulsions and cholinergic AEs (mice; rodents): devoid of behavioral convulsions and cholinergic AEs

Structure (SMILES): Cc1ccc(Cc2cc3c(=O)n([C@H]4CCCC[C@@H]4O)cnc3c3ccccc23)cn1 [compound 2]
- Displacement of [3H]-NMS (rat M1): weak to significant displacement
- Behavioral convulsions, Racine scale (mice; mice, develop rapidly and lasted 3 h): 4/5
- Efficacy in rat novel object recognition (NOR) model (rats [4]): failed to show efficacy
- Agonist activity in the mouse PFC [3]: have agonist activity

Structure (SMILES): Cn1cc(-c2ccc(CN3Cc4ncccc4C3=O)c(F)c2)cn1 [VU0453595]
- potency at M1 (M1 [5]): low micromolar range

Structure (SMILES): Cc1nc2n(c(=O)c1CCN1CCC(c3noc4cc(F)ccc34)CC1)CCCC2 [risperidone, reference compound]
- Effect on acquisition of contextual fear conditioning (rats [6]): deficits in acquisition of contextual fear conditioning
